CHOP inh: blocks CHOP induction under ER stress. 220,000 compounds, 3.8% hits. inhibition, % at 10 µM. CHO-K1 CHOP-promoter luciferase, tunicamycin-induced, 15-18 h;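 active means compounds that reduced the stress-induced luciferase reporter signal by more than about 70% of percent inhibition, limit read from the data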;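 further: 0% = tunicamycin plus vehicle and 100% = wells without tunicamycin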
MT stabilizer: microtubule stabilization, imaging screen; 200,000 compounds, 0.83% hits; % tubulin-high responders, % at 10 µM; HeLa tubulin immunostaining HCS, 24 h; share of cells brighter than vehicle mean+2SD;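 active means plate Z-score above 3 for both tubulin-high and condensed-nucleus cell shares, with cell loss under 80%, at 10 µM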;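 further: anti alpha tubulin signal scored within the nucleus-defined area of each cell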
b-catenin transl: alters nuclear translocation of beta-catenin in HeLa cells | immunofluorescence imaging | nuclear translocation activity, % at 5 µM | 190,000 compounds, 0.3% hits;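 active means nuclear translocation activity above 50% at 5 µM, with a well cell count of 50 or more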;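 further: per-cell ratio of nuclear to cytoplasmic median beta-catenin stain intensity; plate controls were DMSO negative control for no effect and GSK-3 inhibitor IX positive control for full effect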
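Test system: human HeLa cells, native beta-catenin. Compound dosing: 5 µM primary single dose, 0.1% DMSO, 0.02–20 µM confirmation series. Incubation: compound exposure 24 h at 37°C. Detection: beta-catenin immunostaining with DAPI counterstain, 20x imaging, 6 fields/well. Read-out basis: Nuclear/cytoplasmic beta-catenin signal ratio, % activation.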
Lmaj promast: reduces viability of Leishmania major promastigotes. 200,000 compounds, 9% hits. resazurin fluorescence viability. AID 1063. inhibition, % at 10 µM; in the data active means inhibition above about 50%;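 further: promastigotes grown with compound for 44 hours at 28 °C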
Dynein cargo inh: blocks dynein driven cargo transport along microtubules; 220,000 compounds, 0.47% hits; 3617.4 mouse cells, GR-EGFP nuclear translocation imaging; test concentration mostly 20 µM; stimulated with dexamethasone, 1 µM; active compounds read low; z-score, hits read low;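 active means plate z-score of nuclear minus cytoplasmic receptor signal below a set negative limit, without overly bright fluorescence or cell loss, cut at about -3.5 in these data, passing the limit was not always enough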;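 further: z-score of nuclear minus cytoplasmic ring GR-EGFP intensity difference per well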
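Buffer or medium: tet-free, stripped-serum medium; Also added: dexamethasone, 1.0 µM final; Technique: high-content fluorescence imaging after fixation; Times: 48 h induction, 1 h compound, 30 min dex at 37 °C; Read-out: per-cell GR-EGFP intensity, nucleus versus surrounding cytoplasmic ring, well-averaged.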
Autophagy mod: alters autophagy in cells; calls only at 10 µM (by protocol); MEF GFP-LC3 puncta imaging; test concentration mostly 10 µM; 190,000 compounds, 0.98% hits;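 active means percentage of spot-positive cells more than 3 SD above its plate mean, without a fluorescence outlier flag or 80% toxicity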;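 further: spot-positive cell cutoff set from DMSO-treated cells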
* hit, by the source's call; i = inactive; · = no result shown; + = active, no number. Hits are enriched below; roughly 12% of the tested compounds scored in any of these assays.

SMILES	CHOP inh	MT stabilizer	b-catenin transl	Lmaj promast	Dynein cargo inh	Autophagy mod
COc1cc(C(=O)Nc2ccc(Br)cc2C(=O)c2ccccc2Cl)cc(OC)c1OC	39.8	3.9	4.7	50.9*	-0.733	i
NCCCP(=O)(O)O	-34.8	·	·	·	·	·
Cc1ccc(/C=C2/C(=O)NC(=O)N(CCc3ccc(F)cc3)C2=O)o1	83.3*	1.1	0.9	-4.8	0.444	i
O=C1NC(=O)N(Cc2ccco2)C(=O)/C1=C\c1cccn1CCOc1ccc(Cl)cc1	75.9*	4.0	-1.7	-4.7	0.0285	i
CCn1cc(CN2CCCC(C(=O)c3cccc(OC)c3)C2)c(C)n1 (stereo unspecified)	1.1	1.2	-0.3	78.2*	0.0152	i
COc1cccc(C(=O)C2CCCN(Cc3ccc4nsnc4c3)C2)c1 (stereo unspecified)	16.6	2.7	-0.1	87.4*	-1.25	i
COc1cc(C(c2c(C)[nH]n(-c3ccccc3)c2=O)c2c(C)[nH]n(-c3ccccc3)c2=O)cc(OC)c1OC	8.9	2.9	-1.4	95.0*	-0.465	i
Cc1oc(-c2ccccc2)nc1CN1C(=O)C(C)N=C(c2ccccc2F)c2cc(Cl)ccc21 (stereo unspecified)	54.0	2.6	-1.7	93.7*	-1.01	i
Cc1ccc(NP(=O)(Oc2ccccc2F)Oc2ccccc2F)cc1C	30.2	4.3	-0.3	7.4	-0.0102	i
CCOC(=O)c1c(-n2c(C)cc(/C=C3/C(=O)NC(=O)N(CC)C3=O)c2C)sc2c1CCCC2	·	3.3	·	95.8*	-0.692	i
Cc1cc(C=O)c(C)n1C1CC1	-2.6	2.9	-0.8	-2.6	0.346	i
Nc1nonc1C(=O)N/N=C/c1ccc([N+](=O)[O-])o1	16.4	2.3	-0.8	83.5*	-2.65	i
CCN(CC)c1ncnc2c1ncn2[C@@H]1O[C@H](COP(=O)(O)OP(=O)(O)C(Br)(Br)P(=O)(O)O)[C@@H](O)[C@H]1O	-19.9	·	·	·	·	·
CCOC(=O)c1c(C)[nH]c(C(=O)C(C)N2CCCC2)c1C (stereo unspecified)	12.6	2.2	1.4	-3.7	-0.784	i
C=CCn1c(=O)c(C=Nc2c(OC)cccc2[N+](=O)[O-])c(O)n(CCCC)c1=O	45.9	2.6	-3.3	-7.0	-0.0368	i
CCN(CC)CCN/N=C(\C)c1c(O)[nH]c(=O)[nH]c1=O	-12.4	·	-1.1	·	0.0105	·
Cc1ccc(-c2nc3ccccc3c(=O)n2-c2ccncc2)cc1	-3.8	3.5	-1.1	-3.5	0.0117	i
COc1cc(OC)cc(C(=O)Nc2ccc(Br)cc2C(=O)c2ccccc2)c1	-0.6	3.3	-0.7	3.5	1.61	i
O=C(c1ccccc1)C1CCCN(Cc2nc(-c3cnccn3)no2)C1 (stereo unspecified)	19.2	3.9	-0.7	-4.0	-0.103	+
CSc1ccc(C(=O)C2CCCN(Cc3cnc(SC)nc3)C2)cc1 (stereo unspecified)	-5.1	1.9	0.7	93.7*	1.37	i
O=c1c2ccccc2nc(C[n+]2ccccc2)n1-c1cccc(C(F)(F)F)c1	12.0	1.1	0.0	-5.8	0.56	i
CC(=O)N(C1=NCCCS1)c1ccc(Cl)cc1	11.2	2.5	·	96.1*	-0.644	i
O=c1[nH]c(=S)n(C2CC2)c(O)c1C=Nc1cccc(C(F)(F)F)c1	95.0*	5.5	0.2	-7.0	-0.44	i
N#Cc1ccc(OCC(=O)N2CCN(Cc3ccc4c(c3)OCO4)CC2)cc1	-3.9	5.8	-1.2	75.9*	0.813	i
COc1ccc2c(c1)C13CCCCC1C(C2)N(C)CC3 (stereo unspecified)	-7.5	·	·	·	·	·
SMILES	CHOP inh	MT stabilizer	b-catenin transl	Lmaj promast	Dynein cargo inh	Autophagy mod
CCc1ccc(N2C(=O)NC(=O)/C(=C/c3cccn3CCOc3ccc(C)cc3)C2=O)cc1	90.0*	2.9	2.5	3.4	-0.521	i
CN(CC(=O)Nc1ccccc1-c1ccccc1)C1CCCCC1	82.9*	3.6	5.1	10.6	-0.477	i
CC1CC(OC(=O)c2ccccc2)CC(C)N1C (stereo unspecified)	15.5	2.2	·	-3.1	-0.461	i
CCn1ccnc1CN1CCCC(C(=O)c2ccc(SC)cc2)C1 (stereo unspecified)	-8.5	4.9	-0.2	9.4	-0.215	i
O=C(c1ccc(Cl)cc1)C1CCCN(Cc2cccc3cccnc23)C1 (stereo unspecified)	-0.7	3.3	-1.6	82.8*	1.03	i
CCN1C(=O)NC(=O)/C(=C/c2cc(C)n(-c3sc(C)c(C)c3C#N)c2C)C1=O	5.5	2.8	-1.2	-0.1	0.301	i
CSc1ccc(C(=O)C2CCCN(C)C2)cc1 (stereo unspecified)	9.0	2.1	0.0	72.3*	0.488	i
Cc1ccc(/C=C2\C(=O)NC(=S)N(c3ccccc3F)C2=O)s1	107.2*	32.9*	-2.7	100.6*	-3.67*	i
O=S(=O)(c1ccc(F)cc1)N1CCCCC1c1cccnc1 (stereo unspecified)	20.3	·	-0.6	·	-1.11	·
c1ccc2c3c(ccc2c1)OCC1CONC31 (stereo unspecified)	6.2	2.4	-1.8	-3.7	0.733	i
O=C(O)c1cc[c]([Hg][Cl])cc1	-24.9	·	·	·	·	·
CCOP(=O)(OCC)C(NC(=O)C(C)C)C(Cl)(Cl)Cl (stereo unspecified)	0.5	3.3	1.2	-3.4	-0.291	i
O=C(c1cccnc1)C1CCCN(Cc2nc(-c3cnccn3)no2)C1 (stereo unspecified)	-12.2	·	0.2	·	-0.521	·
Clc1cc(I)cc(Cl)c1NC1=NCCN1	4.3	·	·	·	·	·
Cc1ccc(OCC(=O)N2CCN(Cc3ccc4c(c3)OCO4)CC2)cc1	25.8	4.0	-1.3	83.1*	-1.1	i
COc1ccc(OCC(=O)N2CCN(Cc3ccc4c(c3)OCO4)CC2)cc1	0.8	3.8	1.3	63.6*	0.753	i
Cc1ccc(/C=C2\C(=O)NC(=O)N(CC3CCCO3)C2=O)s1 (stereo unspecified)	-0.4	·	-0.1	·	-0.816	·
CC(C)N1C(=O)/C(=C/C=C/c2ccco2)C(=O)N(Cc2ccco2)C1=O	16.0	2.5	3.0	14.2	-2.05	i
CSc1ccc(C(=O)C2CCCN(CCCn3cccn3)C2)cc1 (stereo unspecified)	26.6	3.9	1.6	85.7*	-0.778	i
CCCCCCC(=O)N/N=C/c1c(O)n(CCc2ccccc2)c(=O)[nH]c1=O	54.0	·	-2.6	·	-0.281	·
O=c1cccc2n1C[C@H]1C[C@@H]2CN2CCCC[C@@H]12	5.3	·	0.3	·	-1.11	·
Cc1cccc(OCCn2cccc2/C=C2/C(=O)NC(=O)N(Cc3ccco3)C2=O)c1	-32.5	·	-1.6	·	-0.349	·
